Bioassay records deposited in PubChem by several laboratories.
Tb MetRS inh = Trypanosoma brucei MetRS inhibition | purified T. brucei MetRS, ATP depletion, Kinase-Glo luminescence | inhibition, % at 11.9 µM | 360,000 tested, 0.4% active | AID 624268;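 active = inhibition above a per-plate cutoff of the control wells' mean inhibition plus 3 SD, cut at about 5.5% in these data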
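Assay system: T. brucei methionyl-tRNA synthetase, purified | Medium: HEPES buffer with MgCl2, KCl, DTT, spermine, BSA, pyrophosphatase | Compound: 11.9 µM single point | Incubation: 15 min enzyme-compound preincubation, 2 h reaction, 10 min detection, 25 °C | Measured by: Kinase-Glo luciferase luminescence reporting remaining unconsumed ATP | Measure: % inhibition normalized to control-well medians | Replication: Singlicate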
MC4R antag cAMP = human MC4R antagonism in cAMP assay. P32245. inhibition, % at 6.5 µM. 360,000 tested, 0.48% active. MC4R-expressing cells, MTII-stimulated cAMP, LANCE TR-FRET. AID 540295;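 active = inhibition above its plate's cutoff, the mean of tested wells on that plate plus 3 SD, cut at about 29% in these data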
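Assay system: U2OS-MC4R stable cell line; Also added: Melanotan II; Technique: Eu-cAMP/anti-cAMP TR-FRET, emission 671 nm; Times: 30-min compound, 1-h challenge, 1-h detection, room temperature.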
MC4R barr agon = agonists of human melanocortin 4 receptor (MC4R) beta-arrestin | P32245 | U2OS MC4R beta-arrestin complementation, luminescence; percent of melanotan II response, DMSO zero | activation, % at 8.9 µM | 360,000 tested, 0.98% active | AID 540308;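 active = activation above a per-plate cutoff, the mean activation of sample wells on that plate plus 3 SD, cut at about 8% in these data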
Exocytosis inh = blocks lytic granule exocytosis. inhibition, % at 10 µM. 360,000 tested, 0.66% active. TALL-104 LAMP-1 surface exposure, flow cytometry; cells stimulated with thapsigargin and PMA;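 active = inhibition above about 55%, limit read from the data; inconclusive = no clear call, values can overlap the other calls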
ABCB6 inh MLPCN = inhibitors of human ABC transporter ABCB6. K562-ABCB6 porphyrin accumulation, flow cytometry, 1 h; active compounds read low. fluorescence ratio to DMSO, % at 10 µM. 360,000 tested, 0.19% active. Q9NP58;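 active = fluorescence ratio to DMSO below 75%, the collection mean minus 3 SD; inconclusive = too few cells collected in the well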;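 also: signal is porphyrin accumulated inside mitochondria; lower ratio means ABCB6 inhibition with less porphyrin fluorescence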
hiPSC survival = increases survival of single human iPS cells; hiPSC single-cell survival, ATPlite luminescence; 100% = ROCK inhibitor wells, 0% = DMSO; survival enhancement, % at 20 µM; 360,000 tested, 0.044% active; in the data active = survival enhancement above about 18%;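 also: cells exposed to compounds for 16 hours before the ATP read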
MC4R barr conf = human MC4R beta-arrestin agonism confirmation | shares compounds with MC4R barr agon | U2OS MC4R beta-arrestin recruitment, luminescence; scaled DMSO 0%, Melanotan II 100% | activation, % at 8.9 µM | 2,400 tested, 31% active;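 active = mean activation across replicates above the hit cutoff set in the earlier primary screen, cut at about 8% in these data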
MOR DOR agonist = activates mu-delta opioid heterodimer, MC4R agonist counter-screen; U2OS PathHunter beta-arrestin, beta-gal luminescence; percent of deltorphin B response, DMSO zero; activation, % at 9.2 µM; shares compounds with MC4R barr agon; 2,400 tested, 5.8% active;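 active = mean activation across replicates exceeds the hit threshold derived in the earlier primary screen, cut at about 18% in these data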
Target sequence (P35372 whole entry, looked up): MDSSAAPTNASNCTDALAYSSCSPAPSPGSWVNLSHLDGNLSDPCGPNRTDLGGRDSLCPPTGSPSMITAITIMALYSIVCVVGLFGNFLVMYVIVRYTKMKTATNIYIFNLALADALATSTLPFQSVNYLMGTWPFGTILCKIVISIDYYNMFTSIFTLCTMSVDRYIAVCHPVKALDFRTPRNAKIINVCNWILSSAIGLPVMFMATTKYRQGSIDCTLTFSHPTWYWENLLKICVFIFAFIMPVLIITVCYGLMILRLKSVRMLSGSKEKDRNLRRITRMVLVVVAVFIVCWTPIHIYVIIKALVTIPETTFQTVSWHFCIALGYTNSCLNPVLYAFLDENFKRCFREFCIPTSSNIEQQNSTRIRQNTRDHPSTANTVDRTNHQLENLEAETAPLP
Target sequence (P41143 whole entry, looked up): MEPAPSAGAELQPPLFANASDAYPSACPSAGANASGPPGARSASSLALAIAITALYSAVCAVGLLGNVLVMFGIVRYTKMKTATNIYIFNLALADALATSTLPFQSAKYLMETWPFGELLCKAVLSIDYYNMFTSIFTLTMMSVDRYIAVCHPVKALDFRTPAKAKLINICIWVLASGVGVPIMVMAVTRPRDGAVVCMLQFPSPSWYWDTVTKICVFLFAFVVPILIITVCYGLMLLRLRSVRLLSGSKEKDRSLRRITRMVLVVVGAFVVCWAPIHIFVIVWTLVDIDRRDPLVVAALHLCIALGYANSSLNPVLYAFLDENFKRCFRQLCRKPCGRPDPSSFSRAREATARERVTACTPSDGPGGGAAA
A number is an active result; 0 = inactive; ? = inconclusive; - = no result given. Hits are enriched below; roughly 2.6% of the tested compounds scored in any of these assays.

SMILES	Tb MetRS inh	MC4R antag cAMP	MC4R barr agon	Exocytosis inh	ABCB6 inh MLPCN	hiPSC survival	MC4R barr conf	MOR DOR agonist
COc1ccc(C(=O)NCC(=O)N/N=C/C=C/c2ccccc2)cc1OC	0	0	0	0	0	0	-	-
CN(CC(=O)Nc1ccccc1Cl)C(=O)COC(=O)c1ccc([N+](=O)[O-])cc1Cl	0	0	0	0	0	0	-	-
Cc1ccnc(NC(=O)CCC(=O)N(CC(=O)NC(C)(C)C)Cc2ccc3c(c2)OCO3)c1	0	0	0	0	0	0	-	-
CC(=O)c1c(C(C)=O)c(C)n(-c2cccc([N+](=O)[O-])c2)c1C	0	0	0	0	0	0	-	-
O=C(Nc1cc(Cl)ccc1-n1cncn1)c1cc(F)cc(F)c1	0	0	0	0	0	0	-	-
COc1ccccc1N1CCN(CC(=O)Nc2ccccc2C(=O)NC(C)c2ccccc2)CC1 (centres undefined)	0	0	0	0	0	0	-	-
Brc1cc2c(cc1-c1nc3ccccc3s1)OCO2	0	0	14.9	0	0	0	0	0
COc1ccc(C(=O)COC(=O)CCNS(=O)(=O)c2ccccc2)cc1Br	0	0	0	0	0	0	-	-
O=C(N/N=C/c1ccc2c(c1)OCO2)c1sc2cc(Cl)ccc2c1Cl	0	0	0	0	0	0	-	-
O=C(Nc1ccccc1Oc1ccccc1)c1cc([N+](=O)[O-])ccc1Cl	0	0	14.3	0	0	0	0	0
CCCCc1nnc(NC(=O)c2ccc(-n3cncn3)c([N+](=O)[O-])c2)s1	0	0	0	0	0	0	-	-
CC1CCCCC1NC(=O)NC(=O)COC(=O)c1ccc(OC(F)F)cc1 (centres undefined)	0	0	10	0	0	0	0	0
O=C(COc1ccccc1Cl)Nc1ccc2oc(=O)ccc2c1	0	0	12	0	0	0	0	0
O=C(COc1ccc(-c2ccccc2)cc1)N/N=C/c1cc(O)ccc1Br	0	0	37	0	0	0	13	0
Nc1nonc1-n1nnc(C(=O)N/N=C/c2cccnc2)c1CSc1ccccc1	0	0	0	0	0	0	-	-
COc1cc(NC(=O)Nc2nc(C(N)Cc3ccc(C(F)(F)F)cc3)cs2)cc(OC)c1OC (centres undefined)	0	0	20.4	0	0	0	20.8	0
O=C(CN1C(=O)C2CC=CCC2C1=O)Nc1ccc(S(=O)(=O)N2CCOCC2)cc1 (centres undefined)	0	0	0	0	0	0	-	-
CC(=O)Nc1cc(-c2ccc(N)nc2)cn2c(-c3cccc(C(F)(F)F)c3)cnc12	0	0	19.0	0	0	0	9.8	0
COc1cc(/C=N/N=C(/N)c2nonc2N)cc(Br)c1OCc1ccccc1C	0	0	16	0	0	0	0	0
COCCCNC(=O)/C(=C\c1cccn1C)NC(=O)c1cccs1	0	0	0	0	0	0	-	-
COC(=O)c1sccc1NC(=O)Nc1ccccc1Cl	0	0	0	0	0	0	-	-
CC(C)c1ccc(NC(=S)NCc2ccc3c(c2)OCO3)cc1	0	0	12	0	0	0	0	0
CCCCCCCCCCOC(=O)Cn1c(COc2ccccc2)[n+](C)c2ccccc21	0	0	18.1	65.9	0	0	29.1	22.8
O=C(Cc1ccccc1)NCC(=O)N1CCCCCC1	0	0	0	0	0	0	-	-
CCSc1nnc(NC(=O)C2CC2c2ccccc2)s1 (centres undefined)	0	0	15	0	0	0	0	0
SMILES	Tb MetRS inh	MC4R antag cAMP	MC4R barr agon	Exocytosis inh	ABCB6 inh MLPCN	hiPSC survival	MC4R barr conf	MOR DOR agonist
COc1cc(C(=O)NC(C(=O)Nc2cccc(C(C)=O)c2)C(C)C)cc(OC)c1OC (centres undefined)	0	0	0	0	0	0	-	-
O=C(Nc1ccc(Br)cc1)C(c1ccccc1)c1ccccc1	0	0	11	0	0	0	0	0
Cc1ccc(-c2nc(C=Nc3cccc(C)c3)c(O)o2)cc1	0	0	14	0	0	0	0	0
CC(C)N(C(=O)Cn1c(=O)oc2ccccc21)c1ccccc1	0	0	0	0	0	0	-	-
O=C(NCC(c1cccs1)N1CCOCC1)c1ccc(Cl)c(S(=O)(=O)N2CCOCC2)c1 (centres undefined)	0	0	0	0	0	0	-	-
COc1cc(/C=C/C(=O)OCC(=O)Nc2ccccc2Cl)cc(OC)c1OC	0	0	15	0	0	0	0	0
CC(NC(=O)CN1CCN(c2ccccc2F)CC1)c1ccccc1 (centres undefined)	0	0	0	0	0	0	-	-
Cc1ccc(C)c(Cn2cnc3c(nnn3-c3ccc(F)cc3)c2=O)c1	0	0	13.4	0	0	0	0	0
Cc1ccccc1OCC(=O)Nc1ccc(N2CCN(C(=O)c3ccco3)CC2)cc1	0	0	0	0	0	0	-	-
COC(=O)C1(C(=O)OC)c2ccccc2N(S(=O)(=O)c2ccc(C)cc2)C1CC(=O)c1ccccc1 (centres undefined)	0	-	-	0	-	-	-	-
COc1ccc(CC(N)c2csc(NC(=O)Nc3ccccc3Oc3ccccc3)n2)cc1 (centres undefined)	0	0	12.1	0	0	0	0	21.1
CCc1noc(C)c1C(=O)N1CCN(c2cccc(Cl)c2)CC1	0	0	0	0	0	0	-	-
COc1ccc(Cc2c(-c3cccc(Cl)c3)nc3c(C)cc(Br)cn23)c(C)c1	0	-	-	0	0	0	-	-
O=C(NCc1ccc2c(c1)OCO2)c1cc(-c2cc(Cl)ccc2O)n[nH]1	0	0	11.0	0	0	0	0	0
COc1ccc2c(c1)[nH]c1c(=O)n(/N=C/C3C(C)C=C(C)CC3C)c(=O)[nH]c12 (centres undefined)	0	0	0	0	0	0	-	-
Cc1ccc(S(=O)(=O)N2CCCCC2)cc1C(=O)N1CCCCCC1	0	0	0	0	0	0	-	-
COc1cc(-c2cc(NC=O)c3ncc(-c4ccccc4)n3c2)cc(OC)c1OC	0	0	13	0	0	0	25	0
CCOC(=O)c1cccc(NC(=O)C2CCCN(c3nnc(N4CCCC4=O)s3)C2)c1 (centres undefined)	0	0	0	0	0	0	-	-
NC(Cc1ccc(C(F)(F)F)cc1)c1csc(Nc2cc(NCc3ccco3)ncn2)n1 (centres undefined)	0	0	12.1	0	0	0	43.4	25.8
CCOC(=O)c1sc2nc(CSc3ccccc3Cl)[nH]c(=O)c2c1C	0	0	10	0	0	0	0	0
O=[N+]([O-])c1cc(S(=O)(=O)N2CCCC2)ccc1N/N=C/c1cccs1	0	0	20.2	0	0	0	0	0
CC(C)(C)NC(=O)COc1ccc(S(=O)(=O)N2CCCC2)cc1	0	0	0	0	0	0	-	-
COc1ccc(Cn2c(SCc3ccc(C)cc3)nc3cc(OC)c(OC)cc3c2=N)cc1Cl	0	0	28	0	0	0	0	19
